ChEMBL document CHEMBL3784921, “Mimicking of Arginine by Functionalized N(ω)-Carbamoylated Arginine As a New Broadly Applicable Approach to Labeled Bioactive Peptides: High Affinity Angiotensin, Neuropeptide Y, Neuropeptide FF, and Neurotensin Receptor Ligands As Examples” (J Med Chem, 2016)
*1 amine or outer side, *2 acyl side, *3 side chain or, on linkers, in order; H or OH if unused. Where a SMILES comes first, the peptide text is derived from it. Bridges are numbered along the chain shown (N, C = ends). Roman numbers before positions name the chains, in order. [ ]: non-standard residue; d: D form. X1 = CCC(=O)NCCCCNC(=O)/N=C(\N)NCCC[C@H](N[*:1])C(=O)[*:2]; X6 = CCC(=O)NCCCCNC(=O)/N=C(/N)NCCC[C@H](N[*:1])C(=O)[*:2]; X3 = NCCOCCOCCNC(=O)/N=C(\N)NCCC[C@H](N[*:1])C(=O)[*:2]; X4 = NCCOCCOCCNC(=O)/N=C(/N)NCCC[C@H](N[*:1])C(=O)[*:2]; X2 = NCCCCNC(=O)/N=C(\N)NCCC[C@H](N[*:1])C(=O)[*:2]; X7 = NCCCCNC(=O)/N=C(/N)NCCC[C@H](N[*:1])C(=O)[*:2]; Suberoyl = O=C(CCCCCCC(=O)[*:2])[*:1]

Columns and labels:
[1] = biological target: T1, Type-1 angiotensin II receptor (Homo sapiens, UniProt P30556); experiment: Displacement of [3H]-Asp-{Nomega-[N-(4-propanoylaminobutyl)aminocarbonyl]}Arg-ValTyr-Ile-His-Pro-Phe-OH Tris(hydrotrifluoroacetate) from human AT1 receptor transfected in CHO cells co-expressing Galpha16-mtAEQ after 2 hrs by liquid scintillation counting; assay type: cell-based
T1 sequence (P30556 whole entry): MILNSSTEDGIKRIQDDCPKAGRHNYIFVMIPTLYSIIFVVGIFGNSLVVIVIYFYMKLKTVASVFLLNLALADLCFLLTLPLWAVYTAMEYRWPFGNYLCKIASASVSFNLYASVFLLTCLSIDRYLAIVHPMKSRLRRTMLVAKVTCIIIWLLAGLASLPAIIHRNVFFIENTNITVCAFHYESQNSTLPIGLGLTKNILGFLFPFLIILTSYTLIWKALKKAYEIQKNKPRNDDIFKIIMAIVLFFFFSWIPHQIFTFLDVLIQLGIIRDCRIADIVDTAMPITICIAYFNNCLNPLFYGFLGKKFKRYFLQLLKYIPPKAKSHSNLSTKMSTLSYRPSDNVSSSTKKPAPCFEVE

[2] = biological target: T1, Type-1 angiotensin II receptor; experiment: Agonist activity at human AT1 receptor transfected in CHO cells co-expressing Galpha16-mtAEQ assessed as induction of intracellular Ca2+ mobilization by bioluminescence assay; assay type: functional, cell-based
[3] = Chemical stability of compound at 200 uM at pH 7 at 21 degC after 24 to 48 hrs by reversed-phase HPLC analysis; assay type: physicochemical; conditions: buffer, pH 7, 200 µM
How it was run: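 Peptide incubated in phosphate buffer (PBS), pH 7.0, 21 °C, for 24 or 48 h. Remaining intact peptide assessed by reversed-phase HPLC chromatograms.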

[4] = biological target: Neuropeptide FF receptor 2 (Homo sapiens, UniProt Q9Y5X5); experiment: Displacement of [3H]EYE from human NPFF2 receptor expressed in CHO cell membranes after 1 hr by liquid scintillation spectrophotometric counting
Neuropeptide FF receptor 2, sequence (Q9Y5X5 whole entry): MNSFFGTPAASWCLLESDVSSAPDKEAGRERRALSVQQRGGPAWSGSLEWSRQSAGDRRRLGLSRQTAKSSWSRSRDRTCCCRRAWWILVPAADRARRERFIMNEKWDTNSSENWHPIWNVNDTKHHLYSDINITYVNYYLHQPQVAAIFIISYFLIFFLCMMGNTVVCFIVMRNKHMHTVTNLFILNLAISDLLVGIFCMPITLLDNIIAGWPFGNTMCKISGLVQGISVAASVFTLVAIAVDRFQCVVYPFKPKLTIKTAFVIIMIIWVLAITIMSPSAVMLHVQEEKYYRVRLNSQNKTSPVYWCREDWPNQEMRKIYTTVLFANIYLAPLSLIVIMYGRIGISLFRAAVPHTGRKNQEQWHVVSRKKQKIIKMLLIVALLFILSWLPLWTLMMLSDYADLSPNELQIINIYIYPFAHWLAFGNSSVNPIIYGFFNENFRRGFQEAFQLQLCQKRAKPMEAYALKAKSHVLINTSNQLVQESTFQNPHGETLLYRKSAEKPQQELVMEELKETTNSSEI

[5] = biological target: T2, Neurotensin receptor type 1 (Homo sapiens, UniProt P30989); experiment: Displacement of [3H]-{Nomega-[N-(4-propanoylaminobutyl)aminocarbonyl]}Arg-Arg-ProTyr-Ile-Leu-OH Tris(hydrotrifluoroacetate) from NTSR1 in human HT-29 cells after 2 hrs by liquid scintillation counting; assay type: cell-based
T2 sequence (P30989 whole entry, the tested form may be a part): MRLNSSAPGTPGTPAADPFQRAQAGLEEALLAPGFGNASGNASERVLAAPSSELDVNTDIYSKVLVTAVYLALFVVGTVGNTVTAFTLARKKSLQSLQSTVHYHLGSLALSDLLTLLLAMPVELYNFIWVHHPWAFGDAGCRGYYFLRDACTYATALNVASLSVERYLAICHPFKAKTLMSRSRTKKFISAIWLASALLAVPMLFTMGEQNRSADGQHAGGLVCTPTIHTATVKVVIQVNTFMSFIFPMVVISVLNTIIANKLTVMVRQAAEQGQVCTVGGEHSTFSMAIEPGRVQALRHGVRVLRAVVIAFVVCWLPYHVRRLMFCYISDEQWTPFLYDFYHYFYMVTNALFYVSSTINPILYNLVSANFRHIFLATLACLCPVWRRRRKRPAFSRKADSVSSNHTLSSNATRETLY

[6] = biological target: Neurotensin receptor type 2 (Homo sapiens, UniProt O95665); experiment: Displacement of [3H]NT(8 to 13 residues) from human NTSR2 expressed in HEK293 cell membranes
Neurotensin receptor type 2, sequence (O95665 whole entry, the tested form may be a part): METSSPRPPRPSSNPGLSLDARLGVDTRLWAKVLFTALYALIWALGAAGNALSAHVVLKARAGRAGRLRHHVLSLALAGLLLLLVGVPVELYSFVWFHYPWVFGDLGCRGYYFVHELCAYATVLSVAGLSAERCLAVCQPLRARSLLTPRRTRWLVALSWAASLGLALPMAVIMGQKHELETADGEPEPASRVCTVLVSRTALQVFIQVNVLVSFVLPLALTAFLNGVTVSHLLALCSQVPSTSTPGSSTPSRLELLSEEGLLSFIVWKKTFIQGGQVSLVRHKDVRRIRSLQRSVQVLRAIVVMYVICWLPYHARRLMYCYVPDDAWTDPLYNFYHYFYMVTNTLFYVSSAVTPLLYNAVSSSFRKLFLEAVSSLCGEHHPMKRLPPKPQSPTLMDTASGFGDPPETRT

[7] = biological target: T2, Neurotensin receptor type 1; experiment: Displacement of [3H]-{Nomega-[N-(4-propanoylaminobutyl)aminocarbonyl]}Arg-Arg-ProTyr-Ile-Leu-OH Tris(hydrotrifluoroacetate) from human NTSR1 transfected in CHO cells co-expressing Galpha16-mtAEQ after 2 hrs by liquid scintillation counting; assay type: cell-based
[8] = biological target: T2, Neurotensin receptor type 1; experiment: Agonist activity at NTSR1 in human HT-29 cells assessed as induction of intracellular Ca2+ mobilization by fura-2 dye-based spectrofluorimetric analysis; assay type: functional, cell-based
[9] = biological target: Neuropeptide Y receptor type 4 (Homo sapiens, UniProt P50391); experiment: Displacement of S0586[K4]hpp from human NPY4 receptor expressed in CHO cells co-expressing Gqi5-mtAEQ by flow cytometric analysis; assay type: cell-based
Neuropeptide Y receptor type 4, sequence (P50391 whole entry): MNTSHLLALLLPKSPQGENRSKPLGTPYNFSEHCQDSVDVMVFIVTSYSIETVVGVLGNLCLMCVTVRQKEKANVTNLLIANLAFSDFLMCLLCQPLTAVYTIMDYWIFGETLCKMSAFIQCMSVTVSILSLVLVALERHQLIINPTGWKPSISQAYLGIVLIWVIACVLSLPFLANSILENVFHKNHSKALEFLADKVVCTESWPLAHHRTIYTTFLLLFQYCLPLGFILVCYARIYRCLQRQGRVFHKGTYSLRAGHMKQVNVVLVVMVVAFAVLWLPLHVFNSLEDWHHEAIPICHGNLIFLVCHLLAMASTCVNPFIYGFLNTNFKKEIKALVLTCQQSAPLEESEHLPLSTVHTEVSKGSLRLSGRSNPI

Ki [5]	Ki [9]	SMILES	Stability [3]	further results
–	7.4 nM	CC(C)C[C@H](NC(=O)[C@H](CCCNC(=N)N)NC(=O)[C@H](Cc1ccc(O)cc1)NC(=O)CCCCCCC(=O)N[C@@H](Cc1ccc(O)cc1)C(=O)N[C@@H](CCCNC(=N)N)C(=O)N[C@@H](CC(C)C)C(=O)N[C@@H](CCCNC(=N)N)C(=O)N[C@@H](Cc1ccc(O)cc1)C(N)=O)C(=O)N[C@@H](CCCNC(=N)N)C(=O)N[C@@H](Cc1ccc(O)cc1)C(N)=O (I: YRLRY-NH2 / II: YRLRY-NH2; linker I:N-II:N via Suberoyl)	–	–
–	3.6 nM	CCC(=O)NCCCCNC(=O)/N=C(\N)NCCC[C@H](NC(=O)[C@H](Cc1ccc(O)cc1)NC(=O)CCCCCCC(=O)N[C@@H](Cc1ccc(O)cc1)C(=O)N[C@@H](CCCNC(=N)N)C(=O)N[C@@H](CC(C)C)C(=O)N[C@@H](CCCNC(=N)N)C(=O)N[C@@H](Cc1ccc(O)cc1)C(N)=O)C(=O)N[C@@H](CC(C)C)C(=O)N[C@@H](CCCNC(=N)N)C(=O)N[C@@H](Cc1ccc(O)cc1)C(N)=O (I: Y[X1]LRY-NH2 / II: YRLRY-NH2; linker I:N-II:N via Suberoyl)	–	–
–	1.5 nM	CC(C)C[C@H](NC(=O)[C@H](CCCNC(=N)N)NC(=O)[C@H](Cc1ccc(O)cc1)NC(=O)CCCCCCC(=O)N[C@@H](Cc1ccc(O)cc1)C(=O)N[C@@H](CCCN/C(N)=N/C(=O)NCCCCN)C(=O)N[C@@H](CC(C)C)C(=O)N[C@@H](CCCNC(=N)N)C(=O)N[C@@H](Cc1ccc(O)cc1)C(N)=O)C(=O)N[C@@H](CCCNC(=N)N)C(=O)N[C@@H](Cc1ccc(O)cc1)C(N)=O (I: Y[X2]LRY-NH2 / II: YRLRY-NH2; linker I:N-II:N via Suberoyl)	–	–

Continued, compound first:

SMILES	Ki [5]	Ki [9]	Stability [3]	further results
CC[C@H](C)[C@H](NC(=O)[C@H](Cc1ccc(O)cc1)NC(=O)[C@@H](NC(=O)[C@H](CCCN/C(N)=N/C(=O)NCCOCCOCCN)NC(=O)[C@@H](N)CC(=O)O)C(C)C)C(=O)N[C@@H](Cc1cnc[nH]1)C(=O)N1CCC[C@H]1C(=O)N[C@@H](Cc1ccccc1)C(=O)O.O=C(O)C(F)(F)F.O=C(O)C(F)(F)F.O=C(O)C(F)(F)F.O=C(O)C(F)(F)F (H-D[X3]VYIHPF-OH)	–	–	Stable	Ki [1]: 2.8 nM; EC50 [2]: 2.1 nM
CCC(=O)NCCCCNC(=O)/N=C(/N)NCCC[C@H](NC(=O)[C@H](CCC(N)=O)NC(=O)[C@@H]1CCCN1C(=O)[C@H](C)NC(=O)[C@H](C)NC(=O)[C@H](CC(C)C)NC(=O)[C@H](CO)NC(=O)[C@H](Cc1c[nH]c2ccccc12)NC(=O)[C@H](Cc1ccc(O)cc1)NC(=O)[C@@H](N)CCC(=O)O)C(=O)N[C@@H](Cc1ccccc1)C(N)=O.O=C(O)C(F)(F)F.O=C(O)C(F)(F)F (H-EYWSLAAPQ[X6]F-NH2)	–	–	Stable	Ki [4]: 41 nM
CC(C)C[C@H](NC(=O)[C@H](CO)NC(=O)[C@H](Cc1c[nH]c2ccccc12)NC(=O)[C@H](Cc1ccc(O)cc1)NC(=O)[C@@H](N)CCC(=O)O)C(=O)N[C@@H](C)C(=O)N[C@@H](C)C(=O)N1CCC[C@H]1C(=O)N[C@@H](CCC(N)=O)C(=O)N[C@@H](CCCN/C(N)=N\C(=O)NCCCCN)C(=O)N[C@@H](Cc1ccccc1)C(N)=O.O=C(O)C(F)(F)F.O=C(O)C(F)(F)F.O=C(O)C(F)(F)F (H-EYWSLAAPQ[X7]F-NH2)	–	–	Stable	Ki [4]: 27 nM
CC[C@H](C)[C@H](NC(=O)[C@H](Cc1ccc(O)cc1)NC(=O)[C@@H]1CCCN1C(=O)[C@H](CCCN/C(N)=N\C(=O)NCCOCCOCCN)NC(=O)[C@@H](N)CCCNC(=N)N)C(=O)N[C@@H](CC(C)C)C(=O)O (H-R[X4]PYIL-OH)	0.36 nM	–	–	–
CC[C@H](C)[C@H](NC(=O)[C@H](Cc1ccc(O)cc1)NC(=O)[C@@H]1CCCN1C(=O)[C@H](CCCNC(=N)N)NC(=O)[C@@H](N)CCCN/C(N)=N/C(=O)NCCCCN)C(=O)N[C@@H](CC(C)C)C(=O)O.O=C(O)C(F)(F)F.O=C(O)C(F)(F)F.O=C(O)C(F)(F)F.O=C(O)C(F)(F)F (H-[X2]RPYIL-OH)	0.47 nM	–	Stable	IC50 [5]: 1.35 nM; Ki [6]: 0.74 nM; Ki [7]: 0.69 nM; EC50 ([8]; read-out: EC50): 1.7 nM; EC50 ([8]; read-out: pEC50 (converted)): 1.55 nM
CC[C@H](C)[C@H](NC(=O)[C@H](Cc1ccc(O)cc1)NC(=O)[C@@H]1CCCN1C(=O)[C@H](CCCNC(=N)N)NC(=O)[C@@H](N)CCCN/C(N)=N/C(=O)NCCOCCOCCN)C(=O)N[C@@H](CC(C)C)C(=O)O (H-[X3]RPYIL-OH)	0.26 nM	–	–	–
